This is a sample that favours compounds with a hit; in the whole collection about 1% have one here.
PvdQ inh = blocks Pseudomonas aeruginosa PvdQ acylase activity. purified PvdQ acylase, fluorescence plate reader. inhibition, % at 10 µM. hit rate 0.063% among 340,000; in the data active means inhibition above about 30%, passing the limit was not always enough;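 further: 0% = vehicle neutral wells and 100% = reference inhibitor wells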
RAD54 inh = inhibitors of human RAD54 branch migration; Q92698; RAD54 Holliday junction branch migration, FAM/BHQ fluorescence; inhibition, % at 10.4 µM; hit rate 0.14% among 360,000; AID 602329;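 active means mean normalized replicate activity at least 40 and at least half of replicates scoring 40 or more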;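 further: 0% = median of neutral control wells and 100% = median of positive control wells; inhibitors cause a drop in the FAM fluorescence signal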
Target sequence (Q92698 whole entry, looked up): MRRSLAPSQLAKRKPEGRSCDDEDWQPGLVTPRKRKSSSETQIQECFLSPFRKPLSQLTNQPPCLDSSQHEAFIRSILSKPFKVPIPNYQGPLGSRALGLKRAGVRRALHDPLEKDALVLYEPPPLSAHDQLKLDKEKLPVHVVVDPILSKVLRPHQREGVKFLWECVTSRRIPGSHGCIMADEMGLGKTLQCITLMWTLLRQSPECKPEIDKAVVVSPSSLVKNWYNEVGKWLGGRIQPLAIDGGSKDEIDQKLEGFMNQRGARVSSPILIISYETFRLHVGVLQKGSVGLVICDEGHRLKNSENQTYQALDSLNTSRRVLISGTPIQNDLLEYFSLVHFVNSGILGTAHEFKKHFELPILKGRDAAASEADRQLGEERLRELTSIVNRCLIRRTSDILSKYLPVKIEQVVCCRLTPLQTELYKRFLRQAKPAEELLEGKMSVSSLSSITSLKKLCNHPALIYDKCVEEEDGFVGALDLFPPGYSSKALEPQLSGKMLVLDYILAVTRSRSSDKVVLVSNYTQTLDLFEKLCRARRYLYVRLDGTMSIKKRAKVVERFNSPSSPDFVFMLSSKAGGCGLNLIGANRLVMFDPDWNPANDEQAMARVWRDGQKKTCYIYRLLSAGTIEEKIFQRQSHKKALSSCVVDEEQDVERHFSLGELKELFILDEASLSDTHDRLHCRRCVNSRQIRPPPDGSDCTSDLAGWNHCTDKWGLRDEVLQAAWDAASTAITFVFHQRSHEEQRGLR
FID counter = fluorescent intercalator displacement, NS3 helicase counter-screen; DNA fluorescent intercalator displacement, fluorescence; inhibition, % at 7.9 µM; hit rate 0.17% among 290,000; AID 1845; in the data active means inhibition above about 37%;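 further: 0% = vehicle and 100% = reference compound; higher means more ethidium bromide displaced from hairpin DNA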
VIM-2 inh = blocks Pseudomonas aeruginosa VIM-2 metallo-beta-lactamase | purified VIM-2, nitrocefin hydrolysis, epi-absorbance fluorescence | AID 1527 | hit rate 0.89% among 290,000 | inhibition, % at 5.6 µM;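 active means inhibition above the mean of all tested compounds plus 3 SD, cutoff set per screening run, cut at about 7.5% in these data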;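 further: red hydrolysis product quenches plate fluorescence so inhibitors raise well fluorescence; 0% = enzyme with DMSO and 100% = DMSO without enzyme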
IMP-1 inh = inhibitors of Pseudomonas aeruginosa IMP-1 metallo-beta-lactamase | purified IMP-1, nitrocefin hydrolysis, epi-absorbance fluorescence | inhibition, % at 5.6 µM | hit rate 0.45% among 290,000 | AID 1556;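 active means inhibition above the mean plus 3 SD of all compounds in the same screening run, cut at about 4.5% in these data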;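 further: 0% = IMP-1 with DMSO and 100% = DMSO wells lacking enzyme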
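System: purified IMP-1 / Input: IMP-1 dispensed at 0.2 nM / Medium: 50 mM HEPES pH 7.1, 50 µM ZnSO4, 0.05% Brij 35 / Timing: 15 min enzyme–compound preincubation, then 25 min nitrocefin reaction, 25 °C / Technique: plate fluorescence quenching by hydrolysis product, ex 480/em 530 nm / Repeats: singlicate testing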
Active calls of the source: *.

Results for C=CCSc1nnc(-c2cc3c(-c4ccccc4)nn(C)c3s2)n1C ?
PvdQ inh: -5.5; RAD54 inh: 6.7; FID counter: -32.5; VIM-2 inh: 9.5*; IMP-1 inh: -0.2

How did Nc1c(/C=C2/C=CC(=O)C(O)=C2)c(=O)nc2sc(CC(=O)N3CCCC3)nn12 do in these assays?
PvdQ inh: -6.8; RAD54 inh: -16.1; FID counter: -28.7; VIM-2 inh: 0.7; IMP-1 inh: -1.3

Results for Cc1ccccc1NC(=S)Nc1cccc2cnccc12 ?
PvdQ inh: -11.7; RAD54 inh: 0.8; FID counter: 10.6; VIM-2 inh: 8.0*; IMP-1 inh: -4.0

Results for C[C@@H]1CN([C@H](C)CO)C(=O)c2cc(NC(=O)Nc3cccc4ccccc34)ccc2O[C@@H](C)CCCCO[C@@H]1CN(C)S(=O)(=O)c1cn(C)cn1 ?
RAD54 inh: 4.8

How did CCCC(=O)Nc1ccc2c(c1)C(=O)N(C)C[C@H](OC)[C@H](C)CN(Cc1ccccc1)[C@@H](C)CO2 do in these assays?
RAD54 inh: 6.9

What do the screens show for `Cc1cc2[nH]c3c(c[n+](C)c4ccccc34)c2cc1C`?
PvdQ inh: -19.8; FID counter: 64.5*; VIM-2 inh: 6.3; IMP-1 inh: 10.6*

How did CC(C)N(C(=O)c1ccc(C(=O)Nc2ccc([N+](=O)[O-])cc2)cc1)C(C)C do in these assays?
PvdQ inh: 1.8; RAD54 inh: -6.5; FID counter: -2.2; VIM-2 inh: 1.7; IMP-1 inh: 5.6*

Results for O=C(C[C@@H]1C[C@@H]2c3cc(NC(=O)Nc4ccc(C(F)(F)F)cc4)ccc3O[C@@H]2[C@@H](CO)O1)NCc1cccnc1 ?
RAD54 inh: 2.3

What do the screens show for `O=C(N=C1c2ccccc2CN1c1ccccc1)c1cccc([N+](=O)[O-])c1`?
PvdQ inh: -10.1; FID counter: 0.3; VIM-2 inh: 0.9; IMP-1 inh: -1.4

How did Cc1ccc(-c2n[nH]c(=S)n2/N=C/C=C/c2ccccc2[N+](=O)[O-])cc1 do in these assays?
PvdQ inh: 0.5; RAD54 inh: -0.1; FID counter: -8.2; VIM-2 inh: -5.2; IMP-1 inh: -2.9

How did CCOc1ccc(-c2nnc(-c3cccnc3)o2)cc1OCC do in these assays?
PvdQ inh: -13.2; FID counter: -33.7; VIM-2 inh: 11.3*; IMP-1 inh: -4.2

Results for CCCC(=O)Nc1ccc2c(c1)OC[C@@H](C)N(C(=O)Cc1cccnc1)C[C@@H](C)[C@H](OC)CN(C)C2=O ?
RAD54 inh: 12.0

What do the screens show for `CCNC(=O)C[C@H]1CC[C@@H]2[C@@H](COc3ccc(NC(=O)Nc4ccc(Cl)cc4)cc3C(=O)N2C)O1`?
RAD54 inh: -2.3

What do the screens show for `CC(C)C(NC(=O)c1ccc(C(C)(C)C)cc1)C(=O)NCC(c1ccccc1)N(C)C` (stereo not given)?
PvdQ inh: -8.5; FID counter: 36.8*; VIM-2 inh: -0.3; IMP-1 inh: 2.8

How did Cc1cc(C)c2c(CN3CCN(Cc4ccccc4)CC3)cc(=O)oc2c1C do in these assays?
PvdQ inh: -7.3; RAD54 inh: 26.7; FID counter: 7.4; VIM-2 inh: 9.8*; IMP-1 inh: -1.4

How did O=C(O)c1ccc(Nc2c3ccccc3nc3ccccc23)cc1 do in these assays?
PvdQ inh: -17.1; RAD54 inh: -23.7; FID counter: 6.4; VIM-2 inh: -2.2; IMP-1 inh: -1.3

Results for COc1ccc(C2C3=C(N=C4SCC(=O)N42)c2ccccc2CC3)cc1OC (stereo not given) ?
PvdQ inh: -9.2; FID counter: -9.8; VIM-2 inh: -2.0; IMP-1 inh: 5.9*

How did CCc1nnc2c(NCCc3ccccc3)nc3ccccc3n12 do in these assays?
PvdQ inh: -14.1; RAD54 inh: 1.8; FID counter: -14.3; VIM-2 inh: 8.5*; IMP-1 inh: -1.7

How did Oc1ccc(-c2n[nH]c(=S)n2Cc2ccccc2)cc1 do in these assays?
PvdQ inh: -18.2; RAD54 inh: 2.6; FID counter: -5.4; VIM-2 inh: 10.9*; IMP-1 inh: -1.7

What do the screens show for `C[C@H]1CN([C@@H](C)CO)C(=O)c2cccc(NS(=O)(=O)c3ccccc3)c2O[C@H]1CN(C)S(C)(=O)=O`?
RAD54 inh: 6.8

How did CCOC(=O)c1c(C)oc2c(CN3CCN(C)CC3)c(Br)c(OC)c(O)c12 do in these assays?
PvdQ inh: 4.0; RAD54 inh: 5.9; FID counter: 9.4; VIM-2 inh: 10.4*; IMP-1 inh: -2.2

How did COc1ccc(C2=Nn3c(nnc3-c3ccco3)SC2)cc1 do in these assays?
PvdQ inh: 8.5; RAD54 inh: -3.9; FID counter: -16.0; VIM-2 inh: 9.8*; IMP-1 inh: -3.1

How did O=C(NC(=S)Nc1ccc(N2CCOCC2)cc1)c1cccc(Cl)c1Cl do in these assays?
PvdQ inh: -11.5; RAD54 inh: -0.5; FID counter: -10.7; VIM-2 inh: -3.5; IMP-1 inh: -1.9

How did Cc1ccc2[nH]c(C)c(/C=N/Nc3nc4ccccc4s3)c2c1 do in these assays?
PvdQ inh: 0.6; RAD54 inh: 3.8; FID counter: 16.7; VIM-2 inh: -1.2; IMP-1 inh: -0.5

What do the screens show for `CCCCCCCCCCOC(=O)Cn1c(COc2ccccc2OC)[n+](C)c2ccccc21`?
PvdQ inh: -3.4; RAD54 inh: 41.8; FID counter: 46.2*; VIM-2 inh: -1.2; IMP-1 inh: -2.8

What do the screens show for `CC(C)NC(=O)Nc1ccc2c(c1)C(=O)N([C@@H](C)CO)C[C@H](C)[C@H](CN(C)C)OCCCC[C@@H](C)O2`?
RAD54 inh: 9.7

What do the screens show for `CC1=C(C(=O)Nc2ccccc2C)C(c2ccccc2)NC(=O)N1` (stereo not given)?
PvdQ inh: -16.1; RAD54 inh: 5.1; FID counter: 1.2; VIM-2 inh: -0.1; IMP-1 inh: 4.5*

What do the screens show for `O=c1c2cc(Cl)ccc2oc2nc3n(c(=O)c12)CCCS3`?
PvdQ inh: -9.2; RAD54 inh: 2.5; FID counter: -1.7; VIM-2 inh: 9.7*; IMP-1 inh: 1.4

How did COc1ccc(CCNc2c(C)c(C)nc3ncnn23)cc1 do in these assays?
PvdQ inh: -23.5; RAD54 inh: 8.4; FID counter: -6.8; VIM-2 inh: 8.8*; IMP-1 inh: -1.8

Results for COc1ccc(CN2CCCC(C(=O)c3cccc(OC(C)C)c3)C2)cc1Cn1cccn1 (stereo not given) ?
PvdQ inh: 32.9*; RAD54 inh: -3.3; FID counter: 5.2; VIM-2 inh: -6.0; IMP-1 inh: -2.1

What do the screens show for `CN(C)CCCN(C(=O)c1ccc(S(=O)(=O)N2CCc3ccccc3C2)cc1)c1nc2c(F)cccc2s1`?
PvdQ inh: -5.9; RAD54 inh: 8.1; FID counter: 16.3; VIM-2 inh: -2.2; IMP-1 inh: -0.4

How did CC(=O)N1CCN(C2c3cccc4cccc(c34)C2NS(=O)(=O)c2ccccc2)CC1 (stereo not given) do in these assays?
PvdQ inh: -18.3; RAD54 inh: -6.5; FID counter: -28.7; VIM-2 inh: -2.9; IMP-1 inh: 0.6

Results for CCCCOc1ccc(CN2CCC(O)CC2)cc1 ?
PvdQ inh: -16.5; RAD54 inh: -10.8; FID counter: 6.7; VIM-2 inh: -2.8; IMP-1 inh: 45.2*

How did CC1CCc2c(c3ccccc3n2C(=O)CCl)C1 (stereo not given) do in these assays?
PvdQ inh: -9.0; RAD54 inh: 7.6; FID counter: -9.8; VIM-2 inh: 4.8; IMP-1 inh: -0.6
